# Source: paper PMC9426946 (Biochimica et biophysica acta. Proteins and proteomics, 2022)
# B1: β-casein: bovine β-casein, protein substrate (protein, UniProt P02666 16-224, looked up)
# Beta-casein: RELEELNVPGEIVESLSSSEESITRINKKIEKFQSEEQQQTEDELQDKIHPFAQTQSLVYPFPGPIPNSLPQNIPPLTQTPVVVPPFLQPEVMGVSKVKEAMAPKHKEMPFPKYPVEPFTESQSLTLTDVENLHLPLPLLQSWMHQPHQPLPPTVMFPPQSVLSLSQSKVLPVPQKAVPYPQRDMPIQAFLLYQEPVLGPVRGPFPIIV
# What was measured:
# [1] = target: chymotrypsin B1 (Homo sapiens) (UniProt P17538); conditions: cited from earlier work
# CTRB1 D236R = CTRB1 D236R (Homo sapiens, UniProt P17538, D236R/Y164H); experiment: Michaelis-Menten kinetics on p-nitroanilide peptide substrates; assay type: biochemical; conditions: for kcat/KM, CTRB1 D236R / kcat, CTRB1 D236R / Km: 0.1 M Tris-HCl pH 8.0, 1 mM CaCl2, 0.05% Tween-20; for kcat, CTRB1 D236R / Km: average of two independent measurements; for Km: read-out: KM, CTRB1 D236R
# In short: (§1)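 Suc- and H-Ala-Ala-Pro-Phe-pNA were used at 8–1050 µM, from DMSO stocks calibrated by complete chymotryptic hydrolysis. Reactions were started by adding enzyme to 1 or 5 nM final. p-Nitroaniline release was followed at 410 nm for 3–5 min (ε 8,800 M-1cm-1), with rates taken from linear portions. KM and Vmax came from hyperbolic fits, averaging two independent measurements. Human enzymes were recombinant Y164H forms, ecotin-titrated.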
# bCTRA = bCTRA (Bos taurus, UniProt P00766); experiment: as above; assay type: biochemical, bovine; conditions: for kcat/KM, bCTRA / kcat, bCTRA / Km: 0.1 M Tris-HCl pH 8.0, 1 mM CaCl2, 0.05% Tween-20; for kcat, bCTRA / Km: average of two independent measurements; for Km: read-out: KM, bCTRA
# In short: as §1
# CTRB2 [2] = target: T1, CTRB2 (Homo sapiens, UniProt Q6GPI1, Y164H); experiment: as above; assay type: biochemical; conditions: for kcat/KM, CTRB2 / kcat, CTRB2 / Km: 0.1 M Tris-HCl pH 8.0, 1 mM CaCl2, 0.05% Tween-20; for kcat, CTRB2 / Km: average of two independent measurements; for Km: read-out: KM, CTRB2
# In short: as §1
# CTRB1 S242T = CTRB1 S242T (Homo sapiens, UniProt P17538, S242T/Y164H); experiment: as above; assay type: biochemical; conditions: 0.1 M Tris-HCl pH 8.0, 1 mM CaCl2, 0.05% Tween-20; for kcat, CTRB1 S242T / Km: average of two independent measurements; for Km: read-out: KM, CTRB1 S242T
# In short: as §1
# CTRB1 = CTRB1 (Homo sapiens, UniProt P17538, Y164H); experiment: as above; assay type: biochemical; conditions: for kcat/KM, CTRB1 / Km: 0.1 M Tris-HCl pH 8.0, 1 mM CaCl2, 0.05% Tween-20; for Km: read-out: KM, CTRB1, average of two independent measurements
# In short: as §1
# human CTRB2 = conditions: read-out: KD on human CTRB2; prior observations; cited from earlier work
# CTRB2 [3] = target: T1, CTRB2; experiment: Casein digestion by chymotrypsins; assay type: biochemical; conditions: 0.2 mg/mL β-casein, 5 nM enzyme, 0.1 M Tris-HCl pH 8.0, 1 mM CaCl2, 37°C; SDS-PAGE densitometry, two experiments
# [4] = relative to Suc-Ala-Ala-Pro-Phe-p-nitroanilide
# CTRB1 D236R, sequence (P17538 19-263 Y164H/D236R): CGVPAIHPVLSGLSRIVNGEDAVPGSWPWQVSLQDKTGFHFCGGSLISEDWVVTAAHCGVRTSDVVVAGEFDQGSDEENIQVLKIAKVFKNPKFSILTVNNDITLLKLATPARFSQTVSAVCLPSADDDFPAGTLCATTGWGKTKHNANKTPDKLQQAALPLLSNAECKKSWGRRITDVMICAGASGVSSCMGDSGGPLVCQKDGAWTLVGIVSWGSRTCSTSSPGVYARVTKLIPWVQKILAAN
# T1 sequence (Q6GPI1 19-263 Y164H): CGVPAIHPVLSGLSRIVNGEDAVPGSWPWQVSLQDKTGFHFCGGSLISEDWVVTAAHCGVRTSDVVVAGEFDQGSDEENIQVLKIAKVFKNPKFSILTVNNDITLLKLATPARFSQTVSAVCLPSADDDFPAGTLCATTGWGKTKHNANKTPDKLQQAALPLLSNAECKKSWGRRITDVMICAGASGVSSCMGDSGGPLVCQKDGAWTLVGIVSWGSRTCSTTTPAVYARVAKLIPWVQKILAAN
# CTRB1, sequence (P17538 19-263 Y164H): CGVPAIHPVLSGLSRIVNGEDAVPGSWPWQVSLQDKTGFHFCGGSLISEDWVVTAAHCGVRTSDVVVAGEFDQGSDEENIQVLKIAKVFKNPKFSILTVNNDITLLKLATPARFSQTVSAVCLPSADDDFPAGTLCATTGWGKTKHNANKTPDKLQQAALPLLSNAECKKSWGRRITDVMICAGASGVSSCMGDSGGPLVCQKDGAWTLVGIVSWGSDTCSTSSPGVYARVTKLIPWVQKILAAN
# CTRB1 S242T, sequence (P17538 19-263 Y164H/S242T): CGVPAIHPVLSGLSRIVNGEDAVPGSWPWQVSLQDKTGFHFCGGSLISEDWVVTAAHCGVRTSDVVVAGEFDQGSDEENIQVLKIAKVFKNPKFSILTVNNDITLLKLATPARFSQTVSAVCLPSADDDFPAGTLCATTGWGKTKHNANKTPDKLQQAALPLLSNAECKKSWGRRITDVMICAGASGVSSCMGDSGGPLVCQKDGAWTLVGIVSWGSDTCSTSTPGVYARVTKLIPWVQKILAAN
# chymotrypsin B1 (Homo sapiens), sequence (P17538 34-164, chain 2 of 2): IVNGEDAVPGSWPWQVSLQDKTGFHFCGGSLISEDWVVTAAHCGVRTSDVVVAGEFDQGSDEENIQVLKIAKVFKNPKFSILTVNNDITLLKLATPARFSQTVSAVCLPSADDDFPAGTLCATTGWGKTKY
# chymotrypsin B1 (Homo sapiens), sequence (P17538 167-263, chain 3 of 2): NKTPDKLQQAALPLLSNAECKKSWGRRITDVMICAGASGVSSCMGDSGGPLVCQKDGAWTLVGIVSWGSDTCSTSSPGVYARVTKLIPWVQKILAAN
Molecule,"kcat/KM, CTRB1 D236R (CTRB1 D236R) [M⁻¹ s⁻¹]","kcat, CTRB1 D236R (CTRB1 D236R) [s⁻¹]",Km (CTRB1 D236R) [µM],"kcat/KM, bCTRA (bCTRA) [M⁻¹ s⁻¹]","kcat, bCTRA (bCTRA) [s⁻¹]",Km (bCTRA) [µM],"kcat/KM, CTRB2 (CTRB2 [2]) [M⁻¹ s⁻¹]","kcat, CTRB2 (CTRB2 [2]) [s⁻¹]",Km (CTRB2 [2]) [µM],"kcat/KM, CTRB1 S242T (CTRB1 S242T) [M⁻¹ s⁻¹]","kcat, CTRB1 S242T (CTRB1 S242T) [s⁻¹]",Km (CTRB1 S242T) [µM],"kcat/KM, CTRB1 (CTRB1) [M⁻¹ s⁻¹]",Km (CTRB1) [µM],also measured
SGPI-2 (from UniProt O46162),,,,,,,,,,,,,,,Kd [1]: 1.1 nM
H-Ala-Ala-Pro-Phe-p-nitroanilide [H-AAPF-pNA],45000,9.64,214,55000,20.3,371,36000,10.9,304,39000,21.3,550,40000,575,"reduction in kcat/KM on removal of the Suc group, CTRB2 (CTRB2 [2]; [4]): 36 fold; reduction in kcat/KM on removal of the Suc group, CTRB1 (CTRB1; [4]): 4 fold"
Schistocerca gregaria proteinase inhibitor 2 [wild-type SGPI-2],,,,,,,,,,,,,,,Kd (human CTRB2): 0.16 nM
Suc-Ala-Ala-Pro-Phe-p-nitroanilide [Suc-AAPF-pNA],2e+06,36.0,17.9,790000,36.9,46.6,1.3e+06,26.1,20.4,180000,38.4,220,160000,219,kcat/KM of CTRB1 D236R relative to CTRB1 (CTRB1 D236R; more efficient than CTRB1): 12.5 fold; kcat/KM of bCTRA relative to CTRB1 (bCTRA; more efficient than CTRB1): 5 fold; kcat/KM of CTRB2 relative to CTRB1 (CTRB2 [2]; more efficient than CTRB1): 8.1 fold
B1,,,,,,,,,,,,,,,digestion activity of CTRB2 relative to CTRB1 (CTRB2 [3]): 2.3 fold
